Results reported in ChEMBL document CHEMBL3244185, “Synthesis and antiprotozoal activity of 2,5-bis(4-guanylphenyl)furans” (J Med Chem, 1977).
The source made the active and inactive calls. No cut-off for these calls is given here.

What was measured:
Plasmodium berghei [1] = experiment: Antimalarial activity against Plasmodium berghei infected in mouse up to 640 mg/kg, sc administered 72 hrs post infection; assay type: functional, organism-based; design: dose 640 mg/kg
In short: (§1)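 Antimalarial screen in P. berghei-infected mice, doses in mg/kg. The read-out is the gain in mean survival time of treated animals over untreated controls. Toxicity is recorded at the dose levels tested.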

[2] = tested on: Trypanosoma brucei rhodesiense; experiment: Antitrypanosomal activity against Trypanosoma rhodesiense CT infected in ICR/HA Swiss mouse assessed as 30-day increase in survival time at 5 mg/kg relative to control; assay type: functional, organism-based; design: dose 5 mg/kg
In short: (§2)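 Mice infected with T. rhodesiense, dosed per mg of compound per kg body weight, five mice per dose level. A cure means survival extended 30 days beyond untreated controls, so at most five cures per dose. Non-curative effects are given as ΔMST, the gain in mean survival time in days versus controls. Toxic deaths are flagged separately.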

[3] = tested on: Trypanosoma brucei rhodesiense; experiment: Antitrypanosomal activity against Trypanosoma rhodesiense CT infected in ICR/HA Swiss mouse assessed as 30-day increase in survival time at 10 mg/kg relative to control; assay type: functional, organism-based; design: dose 10 mg/kg; in short: as §2
[4] = tested on: Trypanosoma brucei rhodesiense; experiment: Antitrypanosomal activity against Trypanosoma rhodesiense CT infected in ICR/HA Swiss mouse assessed as 30-day increase in survival time at 20 mg/kg relative to control; assay type: functional, organism-based; design: dose 20 mg/kg; in short: as §2
[5] = tested on: Trypanosoma brucei rhodesiense; experiment: Antitrypanosomal activity against Trypanosoma rhodesiense CT infected in ICR/HA Swiss mouse assessed as 30-day increase in survival time at 40 mg/kg relative to control; assay type: functional, organism-based; design: dose 40 mg/kg; in short: as §2
[6] = tested on: Trypanosoma brucei rhodesiense; experiment: Antitrypanosomal activity against Trypanosoma rhodesiense CT infected in ICR/HA Swiss mouse assessed as 30-day increase in survival time at 80 mg/kg relative to control; assay type: functional, organism-based; design: dose 80 mg/kg; in short: as §2
[7] = tested on: Trypanosoma brucei rhodesiense; experiment: Antitrypanosomal activity against Trypanosoma rhodesiense CT infected in ICR/HA Swiss mouse assessed as 30-day increase in survival time at 160 mg/kg relative to control; assay type: functional, organism-based; design: dose 160 mg/kg; in short: as §2
[8] = tested on: Trypanosoma brucei rhodesiense; experiment: Antitrypanosomal activity against Trypanosoma rhodesiense CT infected in ICR/HA Swiss mouse assessed as 30-day increase in survival time at 320 mg/kg relative to control; assay type: functional, organism-based; design: dose 320 mg/kg; in short: as §2
[9] = tested on: Trypanosoma brucei rhodesiense; experiment: Antitrypanosomal activity against Trypanosoma rhodesiense CT infected in ICR/HA Swiss mouse assessed as increase in mean survival time at 1.25 mg/kg; assay type: functional
In short: (§3)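 Mice, five per dosage level, each dosed in mg of compound per kg body weight. ΔMST is the increase in mean survival time of treated over untreated infected controls, in days. A cure is a 30-day survival increase over controls, with at most five cures per dose. Deaths attributed to compound toxicity were scored as toxic deaths.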

Mus musculus [10] = experiment: Toxicity in ICR/HA Swiss mouse infected with Trypanosoma rhodesiense CT assessed as mortality at 320 mg/kg; assay type: organism-based; design: dose 320 mg/kg; settings: in vivo; in short: as §3
Mus musculus [11] = experiment: Toxicity in ICR/HA Swiss mouse infected with Trypanosoma rhodesiense CT assessed as mortality at 640 mg/kg; assay type: organism-based; design: dose 640 mg/kg; settings: in vivo; in short: as §3
[12] = tested on: Trypanosoma brucei rhodesiense; experiment: Antitrypanosomal activity against Trypanosoma rhodesiense CT infected in ICR/HA Swiss mouse assessed as 30-day increase in survival time at 640 mg/kg relative to control; assay type: functional, organism-based; design: dose 640 mg/kg; in short: as §2
[13] = tested on: Trypanosoma brucei rhodesiense; experiment: Antitrypanosomal activity against Trypanosoma rhodesiense CT infected in ICR/HA Swiss mouse assessed as 30-day increase in survival time at 1.25 mg/kg relative to control; assay type: functional, organism-based; design: dose 1.25 mg/kg; in short: as §2
[14] = tested on: Trypanosoma brucei rhodesiense; experiment: Antitrypanosomal activity against Trypanosoma rhodesiense CT infected in ICR/HA Swiss mouse assessed as 30-day increase in survival time at 2.5 mg/kg relative to control; assay type: functional, organism-based; design: dose 2.5 mg/kg; in short: as §2
Plasmodium berghei [15] = experiment: Antimalarial activity against Plasmodium berghei infected in mouse assessed as increase in mean survival time at 640 mg/kg, sc administered 72 hrs post infection; assay type: functional; settings: route subcutaneous
Mus musculus [16] = experiment: Toxicity in ICR/HA Swiss mouse infected with Trypanosoma rhodesiense CT assessed as mortality at 40 mg/kg; assay type: organism-based; design: dose 40 mg/kg; settings: in vivo; in short: as §3
Mus musculus [17] = experiment: Toxicity in ICR/HA Swiss mouse infected with Trypanosoma rhodesiense CT assessed as mortality at 160 mg/kg; assay type: organism-based; design: dose 160 mg/kg; settings: in vivo; in short: as §3
[18] = tested on: Trypanosoma brucei rhodesiense; experiment: Antitrypanosomal activity against Trypanosoma rhodesiense CT infected in ICR/HA Swiss mouse assessed as increase in mean survival time at 2.5 mg/kg; assay type: functional; in short: as §3
[19] = tested on: Trypanosoma brucei rhodesiense; experiment: Antitrypanosomal activity against Trypanosoma rhodesiense CT infected in ICR/HA Swiss mouse assessed as 30-day increase in survival time at 0.83 mg/kg relative to control; assay type: functional, organism-based; design: dose 0.83 mg/kg; in short: as §2
[20] = tested on: Trypanosoma brucei rhodesiense; experiment: Antitrypanosomal activity against Trypanosoma rhodesiense CT infected in ICR/HA Swiss mouse assessed as increase in mean survival time at 5 mg/kg; assay type: functional; in short: as §3
[21] = tested on: Trypanosoma brucei rhodesiense; experiment: Antitrypanosomal activity against Trypanosoma rhodesiense CT infected in ICR/HA Swiss mouse assessed as increase in mean survival time at 0.21 mg/kg; assay type: functional; in short: as §3
[22] = tested on: Trypanosoma brucei rhodesiense; experiment: Antitrypanosomal activity against Trypanosoma rhodesiense CT infected in ICR/HA Swiss mouse assessed as increase in mean survival time at 0.42 mg/kg; assay type: functional; in short: as §3
[23] = tested on: Trypanosoma brucei rhodesiense; experiment: Antitrypanosomal activity against Trypanosoma rhodesiense CT infected in ICR/HA Swiss mouse assessed as increase in mean survival time at 0.83 mg/kg; assay type: functional; in short: as §3
Plasmodium berghei [24] = experiment: Antimalarial activity against Plasmodium berghei infected in mouse assessed as increase in mean survival time at 320 mg/kg, sc administered 72 hrs post infection; assay type: functional; settings: route subcutaneous
Mus musculus [25] = experiment: Toxicity in mouse infected with Plasmodium berghei at 640 mg/kg, sc administered 72 hrs post infection; assay type: organism-based; design: dose 640 mg/kg, route subcutaneous; settings: in vivo; in short: as §1

SMILES | Activity (Plasmodium berghei [1]) | Activity [2] | Activity [3] | Activity [4] | Activity [5] | Activity [6] | Activity [7] | Activity [8] | Activity [12] | also measured
Cc1c(-c2ccc([C+](N)N)cc2)oc(-c2ccc([C+](N)N)cc2)c1C | inactive | Active | Active | Active | Active | Active | Active | Active | – | –
Cc1c(-c2ccc([C+]3NCCCN3)cc2)oc(-c2ccc([C+]3NCCCN3)cc2)c1C.[Cl-].[Cl-] | inactive | – | Active | Active | Active | Active | – | – | – | Survival [9]: 3.2 days; Activity (Mus musculus [10]): Toxic; Activity (Mus musculus [11]): Toxic
N=C(N)c1ccc(OCCCCCOc2ccc(C(=N)N)cc2)cc1 | – | Active | Active | Active | Active | Active | Active | Active | Active | –
CCN(CC)CCCN[C+](N)c1ccc(-c2ccc(-c3ccc([C+](N)NCCCN(CC)CC)cc3)o2)cc1 | inactive | – | – | – | – | – | – | – | – | –
Cc1c(-c2ccc([C+]3NCC(C)N3)cc2)oc(-c2ccc([C+]3NCC(C)N3)cc2)c1C (configuration not stated) | inactive | – | – | – | – | – | – | – | – | –
N[C+](N)c1ccc(-c2cc(Cl)c(-c3ccc([C+](N)N)cc3)o2)cc1 | inactive | Active | Active | Active | – | – | – | – | – | Activity [13]: Active; Activity [14]: Active
[Cl-].[Cl-].c1cc([C+]2NCCN2)ccc1-c1ccc(-c2ccc([C+]3NCCN3)cc2)o1 | – | – | – | – | Active | Active | Active | Active | – | Survival (Plasmodium berghei [15]): 5 days
CN1CCCN(C)[C+]1c1ccc(-c2ccc(-c3ccc([C+]4N(C)CCCN4C)cc3)o2)cc1.[Cl-].[Cl-] | inactive | – | – | – | – | – | – | – | – | Activity (Mus musculus [16]): Toxic; Activity (Mus musculus [17]): Toxic; Activity (Mus musculus [11]): Toxic
Cc1c(-c2ccc([C+]3NCCN3)cc2)oc(-c2ccc([C+]3NCCN3)cc2)c1C.[Cl-].[Cl-] | inactive | – | – | Active | Active | Active | Active | Active | Active | Survival [9]: 1.8 days; Survival [18]: 18 days
N=C(N)c1ccc(/C=C/c2ccc(C(=N)N)cc2)cc1 | – | Active | Active | Active | Active | Active | Active | Active | Active | Activity [14]: Active
Cc1cc(-c2ccc([C+](N)N)cc2)oc1-c1ccc([C+](N)N)cc1 | inactive | Active | Active | Active | Active | Active | Active | Active | – | Activity [19]: Active; Activity [13]: Active; Activity [14]: Active
CC1CN[C+](c2ccc(-c3ccc(-c4ccc([C+]5NCC(C)N5)cc4)o3)cc2)N1.[Cl-].[Cl-] (configuration not stated) | inactive | – | – | – | – | Active | Active | Active | Active | Survival [18]: 0.6 days; Survival [20]: 3.2 days
N[C+](N)c1ccc(-c2oc(-c3ccc([C+](N)N)cc3)c(Cl)c2Cl)cc1.[Cl-].[Cl-] | inactive | – | Active | Active | Active | Active | Active | Active | – | Survival [21]: 0.2 days; Survival [22]: 0.4 days; Survival [23]: 0.8 days; Survival [9]: 2 days; Survival [18]: 6.2 days
Cl.Cl.c1cc(-c2ccc(-c3ccc(C4=NCCCN4)cc3)o2)ccc1C1=NCCCN1 | – | – | – | Active | Active | Active | Active | – | – | Survival (Plasmodium berghei [24]): 12 days; Activity (Mus musculus [25]): Toxic
CN1CCN(C)[C+]1c1ccc(-c2ccc(-c3ccc([C+]4N(C)CCN4C)cc3)o2)cc1.[Cl-].[Cl-] | inactive | – | – | – | – | – | – | – | – | Activity (Mus musculus [16]): Toxic; Activity (Mus musculus [17]): Toxic; Activity (Mus musculus [11]): Toxic
NNC(=O)c1ccc(-c2ccc(-c3ccc(C(=O)NN)cc3)o2)cc1 | inactive | – | – | – | – | – | – | – | – | –
N=C(N)c1ccc(/C=C/c2ccc(C(=N)N)cc2O)cc1 | – | Active | Active | Active | Active | Active | Active | Active | Active | Activity [14]: Active
Cc1c(-c2ccc([C+](N)N)cc2)oc(-c2ccc([C+](N)N)cc2)c1Cl.[Cl-].[Cl-] | inactive | Active | Active | Active | Active | Active | Active | Active | – | Survival [21]: 2.1 days
N[C+](N)c1ccc(-c2ccc(-c3ccc([C+](N)N)cc3)o2)cc1 | inactive | Active | Active | Active | Active | Active | Active | Active | Active | –
